Assays:
[1] = Stability in pH 7.3 PBS assessed as pig liver esterase mediated hydrolysis by measuring half life upto 2 hrs by HPLC analysis; type: ADME, Sus scrofa
Outline: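 Porcine liver esterase (3 mg/mL in PB) added to compound diluted from a 6.0 mM DMSO/water solution into DMSO and 50 mM phosphate buffer, pH 7.3. Incubated at 37 °C. Timed aliquots snap-frozen in liquid nitrogen, then thawed, sonicated, centrifuged, filtered and analysed by HPLC. t½ calculated as for chemical hydrolysis.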

[2] = Chemical stability of compound assessed as half life in PBS at pH 7.3 by RP18-HPLC analysis; type: physicochemical
Outline: (§1)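 From 50 mM DMSO stocks, diluted to 1.9 mM hydrolysis solutions in water/DMSO. Reaction started by adding phosphate buffer (50 mM, pH 7.3; 25 mM also stated). Incubated at 37 °C with time-course sampling. Starting material and products (γ-kb-NTP, d4TDP, thymine) followed by analytical rp18 HPLC, from which t½ was calculated.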

[3] = Stability of compound in human CEM/0 cell extract assessed as half life by RP18-HPLC analysis; type: ADME, tissue-based, CCRF-CEM
Outline: (§2)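 Extract preparation: CEM CD4⁺ T-cells grown in RPMI-1640 to ~3 × 10⁶ cells/mL, washed in cold PB, resuspended at 10⁸ cells/mL, sonicated, clarified at 10,000 rpm and stored at −80 °C. Compounds from 50 mM DMSO stock (diluted to 6.0 mM in DMSO) incubated in the extract. Reactions stopped with THF, put on ice, centrifuged and filtered.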

[4] = tested on: Human immunodeficiency virus 1; test: Antiviral activity against HIV1 3B infected in human CEM/0 cells assessed as inhibition of virus-induced syncytia cell formation measured after 4 to 5 days by microscopic analysis; type: functional, organism-based; details: Human immunodeficiency virus 1, 3B, CCRF-CEM
Outline: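 Syncytium-inhibition assay in wild-type CEM/0 or TK-deficient CEM/TK⁻ cells, ~3 × 10⁵ cells/mL, infected with 100 CCID₅₀/mL HIV-1(III_B) or HIV-2(ROD), with serial compound dilutions. Incubated 4−5 days at 37 °C in humidified CO₂ atmosphere. Giant cells scored microscopically; EC₅₀ is the concentration halving HIV-induced giant cell formation. Values are the mean ± SD of n = 2−3 independent experiments.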

[5] = Cytotoxicity against human CEM/0 CD4+ T cells assessed as reduction in cell viability; type: cell-based, CCRF-CEM
Outline: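 Cytostatic readout: CC₅₀ is the compound concentration inhibiting CEM CD4⁺ T-cell proliferation by 50%. Values are the mean ± SD of n = 2−3 independent experiments.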

[6] = Prodrug conversion in PBS buffer at pH 7.3 assessed as pig liver esterase-mediated cleavage of ketobenzyl-residue measured over 800 hrs by HPLC analysis; type: ADME, Sus scrofa; details: pH 7.3, 800 h
[7] = Prodrug conversion in human CEM/0 cell extract assessed as gamma-kb-d4TTP formation by RP18-HPLC analysis; type: ADME, tissue-based; details: ccrf-cem; outline: as §2
[8] = Prodrug conversion in human CEM/0 cell extract assessed as d4TDP formation by RP18-HPLC analysis; type: ADME, tissue-based; details: ccrf-cem; outline: as §2
[9] = Prodrug conversion in human CEM/0 cell extract assessed as NTP formation by RP18-HPLC analysis; type: ADME, tissue-based; details: ccrf-cem; outline: as §2
[10] = tested on: Human immunodeficiency virus 2; test: Antiviral activity against HIV2 ROD infected in human TK-deficient […] cells assessed as inhibition of viral-induced giant cell formation incubated for 4 to 5 days by microscopy; details: Human immunodeficiency virus 2, ISOLATE ROD
[11] = tested on: Human immunodeficiency virus 2; test: Antiviral activity against HIV2 ROD infected in human CEM/0 cells assessed as inhibition of virus-induced syncytia cell formation measured after 4 to 5 days by microscopic analysis; details: Human immunodeficiency virus 2, ISOLATE ROD, CCRF-CEM
[12] = Prodrug conversion in human CEM/0 cell extract assessed as d4TTP formation after 96 hrs by HPLC analysis; type: ADME, tissue-based; details: ccrf-cem; outline: as §2
[13] = Substrate activity at human DNA polymerase gamma assessed as increase in primer extension incubated at 37 degC for 60 mins and at 80 degC for 3 mins in presence of fluorescent-lebelled dATP, dCTP and dGTP by PAGE analysis; type: ADME; details: 1.05 h, time 63 min
Outline: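 Human DNA polymerase γ (4 U) with Cy3-primer/template duplex 0.20 μM in 60 mM Tris-HCl pH 8, 5 mM MgOAc, 1.0 mM DTT, 0.1 mM spermine, 0.01% BSA. Preincubated 5 min at 37 °C without nucleotides, then run 60 min at 37 °C with nucleotides 250 μM, then 80 °C for 3 min. Denaturing 15% PAGE with fluorescence imaging.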

[14] = Chemical stability of compound in PBS at pH 7.3 by RP18-HPLC analysis; type: physicochemical; details: buffer; outline: as §1
[15] = Prodrug conversion in human CEM/0 cell extract assessed as d4TDP formation after 96 hrs by HPLC analysis; type: ADME, tissue-based; details: ccrf-cem; outline: as §2
[16] = Stability in human CEM/0 cell extract assessed as parent compound remaining after 98 hrs by HPLC analysis; type: ADME, tissue-based, CCRF-CEM; details: read-out: Stabilty; outline: as §2
[17] = Substrate activity at HIV reverse transcriptase assessed as increase in primer extension incubated at 37 degC for 60 mins and at 80 degC for 3 mins in presence of fluorescent-lebelled dATP, dCTP and dGTP by PAGE analysis; type: ADME; details: human immunodeficiency virus, 1.05 h; time 63 min
[18] = Selectivity index, ratio of CC50 for cytotoxicity against human CEM/0 CD4+ T cells to EC50 for antiviral activity against HIV1 3B infected in human CEM/0 cells; type: toxicity, cell-based; details: read-out: Ratio CC50/EC50
Outline: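 Selectivity index from CC₅₀ (50% inhibition of CEM cell proliferation) and EC₅₀ (50% inhibition of HIV-1(III_B)-induced giant cell formation in CEM/0 cells, 4−5 days, microscopy), both mean ± SD of n = 2−3 independent experiments.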

[19] = Substrate activity at HIV reverse transcriptase assessed as increase in primer extension incubated at 37 degC for 15 mins in presence of radiolabeled dATP, dCTP, and dGTP by PAGE analysis; type: ADME; details: human immunodeficiency virus, 0.25 h
Outline: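 Template 30-mer annealed to a ³²P-labelled 25-mer primer (95 °C, then cooled to −20 °C over 3 h; 20 mM Tris-HCl pH 7.6, 50 mM NaCl). Reaction: 50 mM Tris-HCl pH 8.6, 10 mM MgCl₂, 40 mM KCl, nucleotides 66 μM, HIV-RT 0.2 U, duplex 0.32 μM. Run 15 min at 37 °C, stopped at 80 °C for 3 min. Resolved on denaturing 15% PAGE and read by phosphorimaging.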

[20] = Stability in human CEM/0 cell extract assessed as parent compound remaining up to 98 hrs by HPLC analysis; type: ADME, tissue-based, CCRF-CEM; details: read-out: Stabilty; outline: as §2

SMILES | half-life [1] | half-life [2] | half-life [3] | EC50 [4] | CC50 [5] | Drug metabolism [6] | Drug metabolism [7] | Drug metabolism [8] | Drug metabolism [9] | EC50 [10] | EC50 [11] | Drug metabolism [12] | Activity [13] | Stabilty [14] | Drug metabolism [15] | remaining at 98 h [16] | Activity [17] | selectivity ratio [18] | Activity [19] | remaining at 98 h [20]
CCCCCCCCCCCCCCCCCC(=O)Oc1ccc(COP(=O)(OCc2ccc(C(=O)CCCCCCCCCCCCCCCCC)cc2)OP(=O)(O)OP(=O)(O)OC[C@@H]2C=C[C@H](n3cc(C)c(=O)[nH]c3=O)O2)cc1 (stereo not given in full) | 0.167 h | 11 h | 2.1 h | 420 nM | 28000 nM | Metabolite_Notdetected | Metabolite_Detected | Metabolite_Detected | Metabolite_Notdetected | 380 nM | 830 nM |  |  |  |  |  |  |  |  | 
CCCCCCCCC(=O)Oc1ccc(COP(=O)(OCc2ccc(OC(=O)CCCCCCCC)cc2)OP(=O)(O)OP(=O)(O)OC[C@@H]2C=C[C@H](n3cc(C)c(=O)[nH]c3=O)O2)cc1 |  | 52 h | 2.5 h | 310 nM | 52000 nM |  |  |  |  | 2260 nM | 620 nM |  |  |  |  |  |  |  |  | 
CCCCCCCCCCCCCCCCCC(=O)Oc1ccc(COP(=O)(OCc2ccc(C(=O)CCCCCCCCC)cc2)OP(=O)(O)OP(=O)(O)OC[C@@H]2C=C[C@H](n3cc(C)c(=O)[nH]c3=O)O2)cc1 (stereo not given in full) | 0.167 h | 94 h | 7.8 h | 580 nM | 35000 nM | Metabolite_Notdetected | Metabolite_Detected | Metabolite_Detected | Metabolite_Notdetected | 1100 nM | 780 nM |  |  |  |  |  |  |  |  | 
CCCCCCCCCC(=O)c1ccc(COP(=O)(O)OP(=O)(O)OP(=O)(O)OC[C@@H]2C=C[C@H](n3cc(C)c(=O)[nH]c3=O)O2)cc1 |  |  | > 30 h |  |  | Metabolite_Notdetected |  |  |  |  |  | Metabolite_Notdetected | Not Active | Stable | Metabolite_Notdetected | 89% | Active |  |  | 
CCCCCCCCCC(=O)c1ccc(COP(=O)(O)OP(=O)(O)OP(=O)(O)OC[C@H]2O[C@@H](n3cnc4c(N)ncnc43)C[C@@H]2O)cc1 |  |  |  | 10000 nM | 74000 nM | Metabolite_Notdetected |  |  |  | > 10000 nM | > 10000 nM |  |  | Stable |  |  |  | 7 |  | 
CCCCCCCCCCCCCCCCCC(=O)c1ccc(COP(=O)(OCc2ccc(OC(=O)CCCCCC)cc2)OP(=O)(O)OP(=O)(O)OC[C@@H]2C=C[C@H](n3cc(C)c(=O)[nH]c3=O)O2)cc1 (stereo not given in full) | 0.167 h | 109 h | 6.9 h | 440 nM | 34000 nM | Metabolite_Notdetected | Metabolite_Detected | Metabolite_Detected | Metabolite_Notdetected | 400 nM | 1100 nM |  |  |  |  |  |  |  |  | 
CCCCCCCCCC(=O)c1ccc(COP(=O)(OCc2ccc(OC(=O)CCCC)cc2)OP(=O)(O)OP(=O)(O)OC[C@@H]2C=C[C@H](n3cc(C)c(=O)[nH]c3=O)O2)cc1 (stereo not given in full) | 0.167 h | 43 h | 1.1 h | 370 nM | 25000 nM | Metabolite_Notdetected | Metabolite_Detected | Metabolite_Detected | Metabolite_Notdetected | 2500 nM | 1200 nM |  |  |  |  |  |  |  |  | 
CCCCCCCCCCCCCCCCCC(=O)Oc1ccc(COP(=O)(OCc2ccc(OC(=O)CCCC)cc2)OP(=O)(O)OP(=O)(O)OC[C@@H]2C=C[C@H](n3cc(C)c(=O)[nH]c3=O)O2)cc1 (stereo not given in full) |  | 50 h |  | 120 nM | 33000 nM |  |  |  |  | 540 nM | 100 nM |  |  |  |  |  |  |  |  | 
CCCCCCCCCCCCCCCCCC(=O)c1ccc(COP(=O)(O)OP(=O)(O)OP(=O)(O)OC[C@@H]2C=C[C@H](n3cc(C)c(=O)[nH]c3=O)O2)cc1 |  |  | > 30 h | 330 nM | 13000 nM | Metabolite_Notdetected |  |  |  | 260 nM | 600 nM | Metabolite_Notdetected | Not Active | Stable | Metabolite_Notdetected | 89% | Active |  |  | 
CCCCCCCCCC(=O)c1ccc(COP(=O)(O)OP(=O)(O)OP(=O)(O)OC[C@H]2O[C@@H](n3cc(C)c(=O)[nH]c3=O)C[C@@H]2O)cc1 |  |  | > 30 h | 6600 nM | 10000 nM | Metabolite_Notdetected |  |  |  | > 10000 nM | 8800 nM |  | Not Active | Stable |  |  |  |  | Active | 98%
Cc1cn([C@H]2C=C[C@@H](COP(=O)(O)OP(=O)(O)OP(=O)(O)O)O2)c(=O)[nH]c1=O [STAVUDINE TRIPHOSPHATE] |  |  |  | 1050 nM | > 100000 nM |  |  |  |  | > 100000 nM | 400 nM |  |  |  |  |  | Active |  |  | 
Cc1cn([C@H]2C=C[C@@H](CO)O2)c(=O)[nH]c1=O [STAVUDINE] |  |  |  | 430 nM |  |  |  |  |  | 150000 nM | 220 nM |  |  |  |  |  |  |  |  | 
